# Assay results pooled from the literature.
# Protocols differ between the studies behind these lines.
# CYP2C9: Cytochrome P450 2C9 (CYP2C9, Homo sapiens, UniProt P11712)
# MDH2: Malate dehydrogenase, mitochondrial (MDH2, Sus scrofa, UniProt P00346)
# CXCR4: C-X-C chemokine receptor type 4 (CXCR4, Homo sapiens, UniProt P61073)
# NTRK3: NT-3 growth factor receptor (NTRK3, Homo sapiens, UniProt Q16288)
# PLA2G5: Phospholipase A2 group V (PLA2G5, Homo sapiens, UniProt P39877)
# ACVR1: Activin receptor type-1 (ACVR1, Homo sapiens, UniProt Q04771)
# CDK9 with cyclin T1: Cyclin-dependent kinase 9, with cyclin T1 (CDK9, Homo sapiens, UniProt P50750)
Compound,target,test,setting,IC50 [µM]
COC(=O)C1CCN(C(=O)c2ccc(N(Cc3ccccc3)Cc3cnc4nc(N)nc(N)c4n3)cc2)CC1,CYP2C9,"enzyme activity, inhibitor, luciferase",,0.316
Cc1ccc(S(=O)(=O)Nc2ccc(-c3nc4ccc(NS(=O)(=O)c5ccc(C)cc5)cc4[nH]3)cc2)cc1,MDH2,"enzyme activity, inhibitor",,> 62.5
CCc1ccc(OCc2nnc(SCc3nc(C)no3)n2Cc2ccccc2)cc1,CXCR4,β-arrestin recruitment,,50
OCc1cc(C(O)CNCCCCCCOCCCCc2ccccc2)ccc1O (stereo not drawn),CXCR4,"calcium signal, antagonist",,38.3
COc1ccccc1S(=O)(=O)Nc1ccc(-c2nc3cc(NS(=O)(=O)c4ccccc4OC)ccc3o2)cc1,MDH2,"enzyme activity, inhibitor",,> 62.5
C[C@@H](N)COc1ccc(-c2cnc3ccc(N[C@H](C)c4cccc(F)c4)nn23)cc1,NTRK3,"enzyme activity, inhibitor",,0.0042
CCN1CCN(Cc2ccc(NC(=O)c3ccc(C)c(NC(=O)c4cncc(I)c4)c3)cc2C(F)(F)F)CC1,"Ephrin type-A receptor 2 (EPHA2, Homo sapiens, UniProt P29317)","enzyme activity, inhibitor, ADP detection",,0.578
COc1ccc(S(=O)(=O)Nc2ccc(-c3nc4cc(NS(=O)(=O)c5ccc(OC)cc5)ccc4o3)cc2)cc1,MDH2,"enzyme activity, inhibitor",,> 62.5
Cc1n[nH]c2nncnc12,"deoD (Escherichia coli, UniProt P0ABP8)","enzyme activity, inhibitor",pH 7,~700
O=S(=O)(Nc1ccc(-c2nc3cc(NS(=O)(=O)c4ccc(C(F)(F)F)cc4)ccc3o2)cc1)c1ccc(C(F)(F)F)cc1,MDH2,"enzyme activity, inhibitor",,> 62.5
CNC(=O)c1cc2c(Oc3ccc(NC(=O)C4(C(=O)Nc5ccc(F)cc5)CC4)cc3)ccnc2cc1OC,NTRK3,"enzyme activity, inhibitor, radiometric",,0.01
O=P([O-])(O)C(O)(C[n+]1cccc(-c2ccccc2)c1)P(=O)(O)O (stereo not drawn),"Geranylgeranyl pyrophosphate synthase (GGPS1, Homo sapiens, UniProt O95749)","enzyme activity, inhibitor",,15.8
[Na+].[Na+].[Na+].[O]=[V]([O-])([O-])[O-],"Tyrosine-protein phosphatase non-receptor type 6 (PTPN6, Homo sapiens, UniProt P29350)","enzyme activity, inhibitor, absorbance",,4.4
CC(=O)c1cccc(N=Nc2c(C(=O)O)cc(O)c(O)c2O)c1,PLA2G5,"enzyme activity, inhibitor, Ellman",,8.47
CC(C)(C)n1nc(-c2cnc3cc(OC4CC4)ccc3c2)c(C(N)=O)c1N,ACVR1,cell-free assay,,> 10
O=c1cc(-c2ccccc2)oc2c1ccc1ccccc12,CDK9 with cyclin T1,"enzyme activity, inhibitor, ADP detection",,> 100
CC(C)NCCCC[C@H](NC(=O)[C@H]1CCC(=O)N[C@@H](Cc2ccccc2)C(=O)N[C@@H](Cc2ccc(O)cc2)C(=O)N[C@@H](CCCCNC(C)C)C(=O)N[C@H](CCCNC(=N)N)C(=O)N[C@@H](Cc2ccc3ccccc3c2)C(=O)NCC(=O)N1)C(N)=O,CXCR4,"ligand displacement, radioligand",,0.0248
CCN(CC)CCOc1ccc2c(c1)C(=O)c1cc(OCCN(CC)CC)ccc1-2,"Acetylcholinesterase (ACHE, Homo sapiens, UniProt P22303)","enzyme activity, inhibitor",,0.0646
CCS(=O)(=O)c1ncc(N(Cc2ccco2)Cc2ccco2)c(C(=O)Nc2c(C)cccc2C)n1,CXCR4,"β-arrestin recruitment, antagonist",,13
COc1ccc(S(=O)(=O)Nc2ccc3oc(-c4ccc(NS(=O)(=O)c5cc(F)ccc5OC)cc4)nc3c2)cc1,MDH2,"enzyme activity, inhibitor",,> 62.5
CC(=O)NS(=O)(=O)c1ccc(NC(=O)C=CC(=O)O)cc1,"Dipeptidyl peptidase 4 (DPP4, Homo sapiens, UniProt P27487)","enzyme activity, inhibitor, fluorescence",,59.3
Cc1cnc(-c2ccc(-c3ccc(NC(=O)Nc4c(F)cc(F)cc4F)cc3F)c3c2C(=O)NC3)[nH]1,NTRK3,"enzyme activity, inhibitor",,0.0007
O=C(O)c1cccc(SCc2cccc(Nc3ncc4c(-c5ccc(N6CCOCC6)cc5)[nH]nc4n3)c2)c1,"Cyclin-dependent kinase 1, with cyclin B (CDK1, Homo sapiens, UniProt P06493)","enzyme activity, inhibitor",,> 200
O=c1cc(-c2ccc3c(c2)OCO3)oc2c1ccc1occc12,CDK9 with cyclin T1,"enzyme activity, inhibitor, ADP detection",,31.4
COc1ccc2cc3[n+](cc2c1OC)CCc1cc2c(cc1-3)OCO2,CYP2C9,"enzyme activity, inhibitor",,0.7
CC(C)(C)n1nc(-c2ccc3nc(OC4CC4)ccc3c2)c(C(N)=O)c1N,ACVR1,cell-free assay,,> 10
COc1ccc2c(Oc3ccc4c(C(=O)Nc5ccccc5N)cccc4c3)ccnc2c1,"Proto-oncogene tyrosine-protein kinase Src (SRC, Homo sapiens, UniProt P12931)","enzyme activity, inhibitor",,> 0.5
COc1ccc(S(=O)(=O)Nc2ccc3oc(-c4ccc(NC(=O)C5CCN(C(C)=O)CC5)cc4)nc3c2)cc1,MDH2,"enzyme activity, inhibitor",,> 62.5
CC(=O)c1cccc(/N=N/c2cc(/C=C/C(=O)O)ccc2O)c1,PLA2G5,"enzyme activity, inhibitor, Ellman",,43.9
COc1c(Br)cccc1C(=O)Nc1ccc(Sc2nc3ccccc3s2)cc1,MDH2,"enzyme activity, inhibitor",,> 62.5
CCn1c(COC(=O)c2ccccc2NC(=O)c2ccco2)nc2cc(S(=O)(=O)N(C)C)ccc21,CXCR4,"β-arrestin recruitment, antagonist",,63
C=CC(=O)Nc1ccc(N2CCC[C@@H](Nc3ncc(Cl)c(-c4c[nH]c5ccccc45)n3)C2)c(F)c1,CDK9 with cyclin T1,"enzyme activity, inhibitor, FRET",,0.436
O=C(Nc1ccn(Cc2ccc(O)cc2C(F)(F)F)n1)c1c(F)cccc1F,"Voltage-dependent T-type calcium channel subunit alpha-1H (CACNA1H, Homo sapiens, UniProt O95180)","ion current, inhibitor",,> 10
COc1ccc(S(=O)(=O)Nc2ccc3oc(-c4ccc(NC(=O)c5cccc(C)c5[N+](=O)[O-])cc4)nc3c2)cc1,MDH2,"enzyme activity, inhibitor",,> 62.5
CCOC(=O)C1CCN(C(=O)c2ccc(N(CC)Cc3cnc4nc(N)nc(N)c4n3)cc2)CC1,CYP2C9,"enzyme activity, inhibitor, luciferase",,8.51
COc1ccc(-c2nn3c(C)nnc3s2)cc1,"DNA dC->dU-editing enzyme APOBEC-3A (Homo sapiens, UniProt P31941)","enzyme activity, inhibitor",,> 100
CS(=O)(=O)c1ncc(N(Cc2ccccc2)Cc2ccco2)c(C(=O)Nc2ccccc2Cl)n1,CXCR4,"β-arrestin recruitment, antagonist",,40
O=C(O)/C=C/c1ccc(O)c(O)c1,PLA2G5,"enzyme activity, inhibitor, Ellman",,26.8
Cc1noc(C)c1CN(C(=O)CCc1nc(Cc2ccccc2)no1)c1ccccc1,CXCR4,β-arrestin recruitment,,200
NCc1ccc(Nc2ncc(F)c(Nc3ccccc3)n2)cc1,ACVR1,"enzyme activity, inhibitor",lysate,> 10
CCS(=O)(=O)c1ncc(N(Cc2ccccc2)Cc2ccco2)c(C(=O)Nc2ccc(C)cc2)n1,CXCR4,"β-arrestin recruitment, antagonist",,25
CCn1ncc2c1-c1cnc(N)c(c1)O[C@H](C)c1cc(F)ccc1-c1nn(C)nc1C2,NTRK3,"enzyme activity, inhibitor, radiometric",,0.154
